Consider four compounds from ChEMBL document CHEMBL1765045, “Fine-tuning the selectivity of aldosterone synthase inhibitors: structure-activity and structure-selectivity insights from studies of heteroaryl substituted 1,2,5,6-tetrahydropyrrolo[3,2,1-ij]quinolin-4-one derivatives” (J Med Chem, 2011).

Usually inhibition stands for the percentage by which the read-out fell short of the control. Usually IC50 stands for the midpoint of a concentration-inhibition curve.

For series [1], the target named is CYP2D6 (Homo sapiens, UniProt P10635). As to the kind of experiment: Inhibition of human CYP2D6 expressed in baculovirus-infected insect microsomes at 10 uM. The class given is ADME, Microsome. The essentials:
(§1)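 Recombinant human CYP1A2, 2B6, 2C9, 2C19, 2D6 or 3A4 in baculovirus-infected insect microsomes (Supersomes), run per manufacturer's protocol. Inhibitor at 1 and 10 μM; percent inhibition is the mean of two experiments.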

Series [2] addresses T1, CYP1A2 (Homo sapiens, UniProt P05177).
T1 sequence (P05177 whole entry): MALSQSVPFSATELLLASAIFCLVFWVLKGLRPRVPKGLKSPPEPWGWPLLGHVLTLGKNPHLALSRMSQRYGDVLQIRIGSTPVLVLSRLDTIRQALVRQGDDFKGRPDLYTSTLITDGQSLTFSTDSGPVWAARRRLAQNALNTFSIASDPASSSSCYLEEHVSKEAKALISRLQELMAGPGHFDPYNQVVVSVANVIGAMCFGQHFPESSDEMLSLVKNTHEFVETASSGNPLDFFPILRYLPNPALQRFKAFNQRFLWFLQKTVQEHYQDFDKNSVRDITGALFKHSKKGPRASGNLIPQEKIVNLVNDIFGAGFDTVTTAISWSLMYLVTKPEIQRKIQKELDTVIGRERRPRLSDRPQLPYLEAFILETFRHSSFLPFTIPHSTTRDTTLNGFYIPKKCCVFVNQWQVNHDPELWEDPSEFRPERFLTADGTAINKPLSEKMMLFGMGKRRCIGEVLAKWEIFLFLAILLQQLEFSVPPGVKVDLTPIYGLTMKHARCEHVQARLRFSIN
As to the kind of experiment: Inhibition of human CYP1A2 expressed in baculovirus-infected insect microsomes at 1 uM. The class given is ADME, Microsome. The gist of the method:
as §1

Series [3] concerns the target T2, Cytochrome P450 11B2, mitochondrial (Homo sapiens, UniProt P19099).
T2 sequence (P19099 whole entry): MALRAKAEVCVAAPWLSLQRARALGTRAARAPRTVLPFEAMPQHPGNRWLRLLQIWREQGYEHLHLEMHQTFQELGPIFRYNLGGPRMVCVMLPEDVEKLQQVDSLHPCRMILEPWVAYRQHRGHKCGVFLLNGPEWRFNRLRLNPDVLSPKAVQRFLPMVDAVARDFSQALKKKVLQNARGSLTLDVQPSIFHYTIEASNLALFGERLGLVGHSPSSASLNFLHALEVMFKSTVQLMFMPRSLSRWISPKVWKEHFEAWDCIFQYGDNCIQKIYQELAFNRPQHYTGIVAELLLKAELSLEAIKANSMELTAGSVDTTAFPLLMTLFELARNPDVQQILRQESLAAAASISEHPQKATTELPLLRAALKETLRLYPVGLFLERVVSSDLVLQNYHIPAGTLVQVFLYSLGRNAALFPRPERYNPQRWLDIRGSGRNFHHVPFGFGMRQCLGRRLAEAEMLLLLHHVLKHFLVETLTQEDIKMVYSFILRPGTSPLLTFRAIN
In words: Inhibition of human CYP11B2 expressed in hamster V79 MZh cells assessed as conversion of [4-14C]-11-deoxycorticosterone substrate at 500 nM by HPTLC assay. Particulars: V79MZh. The class given is cell-based. The essentials: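 V79 MZh cells expressing human CYP11B2 given [4-14C]-11-deoxycorticosterone, 100 nM, with inhibitor at a single 500 nM concentration. Ethyl acetate extraction, then HPTLC/phosphoimager readout of conversion. Percent inhibition is the mean of at least three experiments.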

Series [4] has as its target T3, CYP2B6 (Homo sapiens, UniProt P20813).
T3 sequence (P20813 whole entry): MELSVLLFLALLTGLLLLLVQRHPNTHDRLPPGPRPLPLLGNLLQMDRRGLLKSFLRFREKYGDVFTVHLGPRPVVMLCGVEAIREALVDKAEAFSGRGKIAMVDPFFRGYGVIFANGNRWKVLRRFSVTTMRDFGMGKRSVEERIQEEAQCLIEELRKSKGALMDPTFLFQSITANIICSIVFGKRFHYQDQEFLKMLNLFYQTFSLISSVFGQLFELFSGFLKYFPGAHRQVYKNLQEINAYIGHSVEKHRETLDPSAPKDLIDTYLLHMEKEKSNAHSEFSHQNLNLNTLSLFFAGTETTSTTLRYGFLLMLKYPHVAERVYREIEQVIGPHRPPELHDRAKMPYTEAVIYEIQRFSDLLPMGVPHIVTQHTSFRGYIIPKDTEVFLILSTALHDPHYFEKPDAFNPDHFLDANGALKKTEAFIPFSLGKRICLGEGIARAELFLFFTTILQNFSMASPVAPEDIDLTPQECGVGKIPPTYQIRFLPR
As to the kind of experiment: Inhibition of human CYP2B6 expressed in baculovirus-infected insect microsomes at 10 uM. The class given is ADME, Microsome. The gist of the method:
as §1

Series [5] addresses CYP3A4 (Homo sapiens, UniProt P08684). As to the kind of experiment: Inhibition of human CYP3A4 expressed in baculovirus-infected insect microsomes at 1 uM. The series is classed as ADME, Microsome. The gist of the method:
as §1

For series [6], the target named is T4, Cytochrome P450 11B1, mitochondrial (Homo sapiens, UniProt P15538).
T4 sequence (P15538 whole entry): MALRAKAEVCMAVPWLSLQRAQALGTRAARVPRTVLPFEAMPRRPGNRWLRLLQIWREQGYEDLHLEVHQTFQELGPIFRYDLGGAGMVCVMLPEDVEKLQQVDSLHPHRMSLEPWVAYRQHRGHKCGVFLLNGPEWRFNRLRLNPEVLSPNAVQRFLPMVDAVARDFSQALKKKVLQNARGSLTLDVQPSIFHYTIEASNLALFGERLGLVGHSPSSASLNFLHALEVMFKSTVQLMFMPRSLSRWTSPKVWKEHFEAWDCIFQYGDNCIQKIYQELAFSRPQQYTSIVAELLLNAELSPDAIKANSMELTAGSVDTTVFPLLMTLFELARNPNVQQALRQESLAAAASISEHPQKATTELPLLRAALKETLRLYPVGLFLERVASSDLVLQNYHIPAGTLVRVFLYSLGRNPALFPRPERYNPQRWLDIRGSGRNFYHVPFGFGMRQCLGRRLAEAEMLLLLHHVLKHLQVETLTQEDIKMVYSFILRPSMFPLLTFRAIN
In words: Inhibition of human CYP11B1 expressed in hamster V79 MZh cells assessed as conversion of [4-14C]-11-deoxycorticosterone substrate by HPTLC assay. The series is classed as cell-based. The gist of the method: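 V79 MZh hamster fibroblasts stably expressing human CYP11B1 or CYP11B2 incubated with [4-14C]-11-deoxycorticosterone, 100 nM, plus inhibitor at ≥3 concentrations. Reaction stopped with ethyl acetate, steroids extracted into the organic phase, and substrate conversion quantified by HPTLC with phosphoimaging. IC50 is the mean of at least three experiments.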

In series [7] the target is CYP2C19 (Homo sapiens, UniProt P33261). In words: Inhibition of human CYP2C19 expressed in baculovirus-infected insect microsomes at 1 uM. The series is classed as ADME, Microsome. The essentials:
as §1

Sequence of CYP2D6 (P10635 whole entry): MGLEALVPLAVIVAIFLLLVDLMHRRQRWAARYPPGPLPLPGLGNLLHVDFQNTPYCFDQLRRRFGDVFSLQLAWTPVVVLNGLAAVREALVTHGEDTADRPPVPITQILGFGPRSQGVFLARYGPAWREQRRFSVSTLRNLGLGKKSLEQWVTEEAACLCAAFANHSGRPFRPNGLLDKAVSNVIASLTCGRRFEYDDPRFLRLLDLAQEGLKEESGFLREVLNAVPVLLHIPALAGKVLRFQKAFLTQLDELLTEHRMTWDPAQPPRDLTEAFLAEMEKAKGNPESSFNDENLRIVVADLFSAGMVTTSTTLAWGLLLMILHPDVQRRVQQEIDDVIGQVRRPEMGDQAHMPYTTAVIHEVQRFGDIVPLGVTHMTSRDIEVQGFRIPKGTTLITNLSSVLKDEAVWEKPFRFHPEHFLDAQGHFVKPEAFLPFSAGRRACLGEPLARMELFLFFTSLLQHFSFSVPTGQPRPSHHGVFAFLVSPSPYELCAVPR
Sequence of CYP3A4 (P08684 whole entry): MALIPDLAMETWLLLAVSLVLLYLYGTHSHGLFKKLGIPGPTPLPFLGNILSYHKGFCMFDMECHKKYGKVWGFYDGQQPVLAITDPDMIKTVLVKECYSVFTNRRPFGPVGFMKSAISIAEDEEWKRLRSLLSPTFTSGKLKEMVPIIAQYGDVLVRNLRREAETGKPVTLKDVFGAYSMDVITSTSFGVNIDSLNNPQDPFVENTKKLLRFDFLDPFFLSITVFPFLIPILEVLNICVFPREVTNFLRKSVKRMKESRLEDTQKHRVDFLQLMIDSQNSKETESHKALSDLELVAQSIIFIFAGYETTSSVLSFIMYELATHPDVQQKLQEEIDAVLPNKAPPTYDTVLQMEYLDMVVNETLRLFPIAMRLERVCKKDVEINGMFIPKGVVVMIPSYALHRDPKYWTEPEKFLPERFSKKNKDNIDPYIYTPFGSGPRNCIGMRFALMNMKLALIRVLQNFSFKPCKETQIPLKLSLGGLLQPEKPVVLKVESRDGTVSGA
Sequence of CYP2C19 (P33261 whole entry): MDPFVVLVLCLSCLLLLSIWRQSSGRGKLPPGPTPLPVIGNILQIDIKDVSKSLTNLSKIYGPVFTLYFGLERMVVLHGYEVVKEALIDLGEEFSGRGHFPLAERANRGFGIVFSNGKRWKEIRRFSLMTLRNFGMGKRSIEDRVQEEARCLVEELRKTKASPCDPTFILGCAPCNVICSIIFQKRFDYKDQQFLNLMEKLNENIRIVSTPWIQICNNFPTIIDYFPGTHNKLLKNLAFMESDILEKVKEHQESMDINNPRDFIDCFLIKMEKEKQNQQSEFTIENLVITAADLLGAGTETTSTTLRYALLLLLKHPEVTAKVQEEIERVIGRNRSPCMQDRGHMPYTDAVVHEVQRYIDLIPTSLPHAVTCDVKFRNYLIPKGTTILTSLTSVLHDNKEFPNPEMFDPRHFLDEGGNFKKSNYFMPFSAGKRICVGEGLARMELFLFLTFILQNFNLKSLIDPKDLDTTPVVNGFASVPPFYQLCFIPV

As for `O=C1CCc2cc(-c3cccnc3)cc3c2N1CC3`, the inhibition at 10 µM in series [1] and in series [4] was less than 5% throughout. The inhibition at 1 µM in series [2] is 8%; in series [5], less than 5%; in series [7], less than 5%. Further, the inhibition at 0.5 µM in series [3] stood at 90%. In addition, the IC50 in series [6] amounted to 715 nM.

On to `O=C1CCc2cc(-c3cccnc3)cc3c2N1CCC3`, for which the inhibition at 1 µM worked out at 41% in series [2], 6% in series [5] and 8% in series [7]. The inhibition at 0.5 µM in series [3] was 95%. Moreover, testing at 10 µM in series [4] gave an inhibition of 36%. In series [6], the IC50 stood at 2300 nM.

Turning to `COc1cncc(-c2cc3c4c(c2)CCN4C(=O)CC3)c1`, the inhibition at 10 µM amounted to 13% in series [1] and 8% in series [4]. Moreover, the inhibition at 1 µM in series [2] was found to be 37%; in series [5] it was 14%; in series [7] it was 7%. In addition, in series [3], the inhibition at 0.5 µM came out at 98%. The IC50 in series [6] came out at 247 nM.

With `O=C1CCc2cc(-c3cncc(-c4cccc(F)c4)c3)cc3c2N1CC3`, the inhibition at 10 µM in series [1] turned out to be 9%; in series [4] it was 13%. Also, the inhibition at 1 µM in series [2] is 9%; in series [5] it was 37%. The inhibition at 0.5 µM in series [3] was 97%. Besides, the 50% inhibitory concentration (IC50) in series [6] came to 490 nM.
